For orientation: IC50 means the concentration needed to halve the response being measured.

The test system of one test is HT-29. Kind of test: Antiproliferative activity against human HT-29 cells after 48 hrs by MTT assay. It is filed as functional, cell-based. The settings on record: HT-29, 48 h. Put shortly:
(§1)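 Cells seeded at 3,000-5,000/well by doubling time and grown 24 h (37 °C, 5% CO2). HT-29/U87MG kept in DMEM + 10% FBS; A549/PC-3/HaCaT in RPMI-1640 + 10% FBS. Compounds for 48 h, then MTT 4 h, formazan dissolved in DMSO, A570 minus A630. % inhibition vs DMSO-treated cells; IC50 by probit. Three independent experiments in quadruplicate; mean ± SD.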
(Formazan colour is commonly taken as a measure of viable cells.)

Test [1] in a line: Antiproliferative activity against human PC3 cells after 48 hrs by MTT assay. It is filed as functional, cell-based. Conditions: PC-3, 48 h. Put shortly: as §1
In a further test the test system is A549. Kind of test: Antiproliferative activity against human A549 cells after 48 hrs by MTT assay. It is filed as functional, cell-based. Conditions: A549, 48 h. Put shortly: as §1
Test [2] in a line: Antiproliferative activity against human U87MG cells after 48 hrs by MTT assay. It counts as functional, cell-based, U-87MG ATCC. The settings on record: U-87 MG. Put shortly: as §1
In a further test the test system is HaCaT. Kind of test: Antiproliferative activity against human HaCaT cells after 48 hrs by MTT assay. It counts as cell-based. Put shortly:
as §1

As to `O=C(/C=C\Nc1ccc(Cl)cc1)c1cn(-c2ccccc2)nc1-c1ccc(F)cc1`, the IC50 in the test on HT-29 came out at 4.6 µM; in test [1], 3.8 µM; in the test on A549 it was 6.7 µM; in test [2], 8.9 µM; in the test with HaCaT, 21.3 µM.

For `O=C(/C=C\Nc1ccc(Cl)cc1)c1cn(-c2ccccc2)nc1-c1ccccc1`, the IC50 with HT-29 was 3.61 µM; in test [1], 5.2 µM; with A549 it was 14.1 µM; in test [2] it was 11.4 µM; in the test on HaCaT it was 28.4 µM.

On to `O=C(/C=C\Nc1ccc(C(F)(F)F)cc1)c1cn(-c2ccccc2)nc1-c1ccc(F)cc1`, for which the IC50 (in the test on HT-29; in test [1]; with A549; in test [2]; with HaCaT) was more than 50 µM throughout.

Consider `O=c1[nH]cc(F)c(=O)[nH]1` [FLUOROURACIL], for which the IC50 with HT-29 was 2.8 µM; in test [1] it was 2.76 µM; in the test with A549, 3.98 µM; in test [2], 3.65 µM; in the test with HaCaT it was 16.1 µM.

For the compound `O=C(/C=C\Nc1ccc(F)cc1)c1cn(-c2ccccc2)nc1-c1ccc(F)cc1`, the IC50 was 6.5 µM in the test on HT-29; 7.9 µM in test [1]; 5.78 µM with A549; 18.2 µM in test [2]; more than 50 µM with HaCaT.

Take `COc1cc(N/C=C\C(=O)c2cn(-c3ccccc3)nc2-c2ccc(Cl)cc2)cc(OC)c1OC`: the 50% inhibitory concentration (IC50) in the test with HT-29 stood at 12.7 µM; in test [1], 9.98 µM; with A549, 5.64 µM; in test [2], 17.8 µM; with HaCaT it was 46.6 µM.

Turning to `COc1cc(N/C=C\C(=O)c2cn(-c3ccccc3)nc2-c2cc(OC)c(OC)c(OC)c2)cc(OC)c1OC`, the IC50 was 8.4 µM in the test with HT-29; 14.1 µM in test [1]; 7.98 µM with A549; 5.1 µM in test [2]; 20.9 µM in the test on HaCaT.

`COc1ccc(N/C=C\C(=O)c2cn(-c3ccccc3)nc2-c2cc(OC)c(OC)c(OC)c2)cc1`: the IC50 with HT-29 was 5.78 µM; in test [1], 9.6 µM; in the test with A549 it was 4.78 µM; in test [2], 12.8 µM; in the test on HaCaT, more than 50 µM.

Regarding `COc1ccc(N/C=C\C(=O)c2cn(-c3ccccc3)nc2-c2ccccc2)cc1`, the IC50 in the test with HT-29 was 1.56 µM; in test [1], 6.4 µM; in the test with A549 it was 3.25 µM; in test [2], more than 50 µM; in the test with HaCaT, more than 50 µM.

Take `O=C(/C=C\Nc1ccc(C(F)(F)F)cc1)c1cn(-c2ccccc2)nc1-c1ccc(Cl)cc1`: the IC50 (in the test with HT-29; in test [1]; in the test on A549; in test [2]; in the test on HaCaT) was more than 50 µM each time.

With `COc1cc(N/C=C\C(=O)c2cn(-c3ccccc3)nc2-c2ccccc2)cc(OC)c1OC`, the IC50 with HT-29 came to 9.8 µM; in test [1], 5.93 µM; with A549 it was 6.34 µM; in test [2] it was 2.35 µM; with HaCaT, 36.2 µM.

Take `O=C(/C=C\Nc1ccc(C(F)(F)F)cc1)c1cn(-c2ccccc2)nc1-c1ccccc1`: the IC50 (in the test with HT-29; in test [1]; with A549; in test [2]; in the test with HaCaT) was more than 50 µM in each case.

Consider `O=C(/C=C\Nc1ccc(Cl)cc1)c1cn(-c2ccccc2)nc1-c1ccc(Cl)cc1`, for which the concentration for half-maximal inhibition (IC50) in the test on HT-29 worked out at 4.65 µM; in test [1], 3.89 µM; in the test with A549, 3.67 µM; in test [2], 13.1 µM; with HaCaT, 23.4 µM.

Consider `COc1ccc(-c2nn(-c3ccccc3)cc2C(=O)/C=C\Nc2cc(OC)c(OC)c(OC)c2)cc1`, for which the IC50 in the test with HT-29 was 14.6 µM; in test [1], 18.9 µM; with A549 it was 11.2 µM; in test [2] it was more than 50 µM; in the test on HaCaT, more than 50 µM.

`COc1cc(-c2nn(-c3ccccc3)cc2C(=O)/C=C\Nc2ccc(C(F)(F)F)cc2)cc(OC)c1OC`: the IC50 (in the test on HT-29; in test [1]; in the test on A549; in test [2]; in the test with HaCaT) was more than 50 µM throughout.

On to `COc1ccc(N/C=C\C(=O)c2cn(-c3ccccc3)nc2-c2ccc(OC)cc2)cc1`, for which the IC50 in the test with HT-29 was 8.76 µM; in test [1], 13.4 µM; in the test with A549, 6.78 µM; in test [2], more than 50 µM; in the test on HaCaT it was more than 50 µM.

`COc1ccc(-c2nn(-c3ccccc3)cc2C(=O)/C=C\Nc2ccc(C(F)(F)F)cc2)cc1`: the IC50 with HT-29 was 9.87 µM; in test [1], more than 50 µM; in the test with A549, more than 50 µM; in test [2], more than 50 µM; in the test with HaCaT, more than 50 µM.

On to `COc1ccc(N/C=C\C(=O)c2cn(-c3ccccc3)nc2-c2ccc(Cl)cc2)cc1`, for which the IC50 in the test on HT-29 came to 8.93 µM; in test [1], 10.7 µM; in the test on A549, 6.46 µM; in test [2], 6.89 µM; in the test on HaCaT it was 30.8 µM.

`COc1ccc(-c2nn(-c3ccccc3)cc2C(=O)/C=C\Nc2ccc(F)cc2)cc1`: the IC50 came to 7.65 µM with HT-29; 5.73 µM in test [1]; 3.98 µM in the test with A549; 8.91 µM in test [2]; 8.91 µM in the test with HaCaT.

`COc1cc(N/C=C\C(=O)c2cn(-c3ccccc3)nc2-c2ccc(F)cc2)cc(OC)c1OC`: the IC50 worked out at 7.77 µM with HT-29; 4.89 µM in test [1]; 9.35 µM in the test on A549; 12.6 µM in test [2]; 32.8 µM in the test on HaCaT.

Turning to `O=C(/C=C\Nc1ccc(O)cc1)c1cn(-c2ccccc2)nc1-c1ccccc1`, the IC50 came to 5 µM with HT-29; 3.6 µM in test [1]; 3.21 µM in the test with A549; 4.29 µM in test [2]; 44.6 µM in the test on HaCaT.

Turning to `O=C(/C=C\Nc1ccc(F)cc1)c1cn(-c2ccccc2)nc1-c1ccc(Cl)cc1`, the IC50 with HT-29 is more than 50 µM; in test [1], more than 50 µM; in the test on A549, more than 50 µM; in test [2], 17.9 µM; in the test with HaCaT it was more than 50 µM.

Take `COc1cc(-c2nn(-c3ccccc3)cc2C(=O)/C=C\Nc2ccc(Cl)cc2)cc(OC)c1OC`: the IC50 with HT-29 is 7.68 µM; in test [1], 11.2 µM; in the test with A549, 8.67 µM; in test [2], 3.21 µM; in the test with HaCaT, 30.2 µM.

As to `O=C(/C=C\Nc1ccc(F)cc1)c1cn(-c2ccccc2)nc1-c1ccccc1`, the IC50 was 6.87 µM in the test on HT-29; 7.98 µM in test [1]; 4.67 µM with A549; 10.2 µM in test [2]; 34.2 µM in the test on HaCaT.

Regarding `COc1ccc(-c2nn(-c3ccccc3)cc2C(=O)/C=C\Nc2ccc(Cl)cc2)cc1`, the IC50 in the test with HT-29 came out at 4.76 µM; in test [1] it was 3.89 µM; in the test on A549, 2.97 µM; in test [2] it was 8.86 µM; in the test on HaCaT it was 20.9 µM.

Regarding `COc1ccc(N/C=C\C(=O)c2cn(-c3ccccc3)nc2-c2ccc(F)cc2)cc1`, the IC50 stood at 3.2 µM in the test with HT-29; 4.6 µM in test [1]; 8.9 µM in the test with A549; 2.5 µM in test [2]; 19.6 µM with HaCaT.

Consider `COc1cc(-c2nn(-c3ccccc3)cc2C(=O)/C=C\Nc2ccc(F)cc2)cc(OC)c1OC`, for which the IC50 in the test on HT-29 turned out to be 12.5 µM; in test [1] it was 7.7 µM; in the test with A549 it was 15.6 µM; in test [2], 4.78 µM; in the test with HaCaT, 25.7 µM.

As for `COc1cc(-c2nn(-c3ccccc3)cc2C(=O)/C=C\Nc2ccc(O)cc2)cc(OC)c1OC`, the IC50 is 2.5 µM in the test with HT-29; 4.6 µM in test [1]; 3.16 µM in the test on A549; 1.8 µM in test [2]; 17.6 µM with HaCaT.

The values above are taken from ChEMBL document CHEMBL3804806, “Synthesis of (Z)-1-(1,3-diphenyl-1H-pyrazol-4-yl)-3-(phenylamino)prop-2-en-1-one derivatives as potential anticancer and apoptosis inducing agents” (Eur J Med Chem, 2016).
